This is an account of results in article PMC11913021 (Journal of Medicinal Chemistry, 2024).

pIC50: −log10 of the molar value. Read-outs that look alike come from different tables or passages of the source.

Format in all cases: cell-based
In one assay the test system is HCT116 cells. In words: WST-1 cell viability assay, HCT116. The conditions noted are these: read-out: IC50 of viability; HCT116, WST-1, 48 h. The essentials:
(§1)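 Cells grown in DMEM or RPMI 1640 with 10% FBS and 1% penicillin/streptomycin at 37 °C, 5% CO2. Seeded at 5 × 10^3 cells/well and held 24 h at 37 °C, then exposed to test compound for 48 h. WST-1 absorbance was read at 450 nm, in triplicate. IC50 was taken as the concentration giving 50% growth inhibition versus control.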
On the technique in general: Tetrazolium assays rely on reduction of a dye to a coloured formazan, in cell work by metabolically active cells.

For another assay, the system named is A549 cells. As to the kind of experiment: WST-1 cell viability assay, A549. As to conditions: read-out: IC50 of viability. The essentials: as §1
The subject of another assay is PLD. As to the kind of experiment: PLD activity inhibition in A549 cells. As to conditions: read-out: IC50 for PLD inhibition.

Regarding “3,5-Bis(trifluoromethyl)phenyl 5-Fluoro-1H-indole-2-carboxylate [3ac]”, the pIC50 (as a rule, the negative decadic logarithm of the IC50, by convention in mol/L) in the assay with HCT116 cells was under 4.30; in the assay on A549 cells (A549, WST-1, 48 h), 4.30; in the assay with PLD it was 5.51.
On to `C[C@@H](CN1CCC(n2c(=O)[nH]c3cc(Cl)ccc32)CC1)NC(=O)c1ccc2ccccc2c1` [VU0155069, reference compound], for which the pIC50 in the assay with A549 cells (Homo sapiens, A549, 48 h) was 4.73.
“N-(3,4-Dihydroxyphenyl)-5-fluoro-1H-indole-2-carboxamide [4c]”: the pIC50 is under 4.30 with HCT116 cells; under 3.70 in the assay on A549 cells (A549, WST-1, 48 h); 5.37 in the assay on PLD.
